The values below come from the RNAGym collection of RNA variant scans (doi:10.1126/science.aae0568).

To fix the notation:
B1: tRNA (parent)
chain: GUUCCGUUGGCGUAAUGGUAACGCGUCUCCCUCCUAAGGAGAAGACUGCGGGUUCGAGUCCCGUACGGAACG

Fewer inactive variants are shown than the library holds. Where only a bound is given, the exact number is not on record here.

In this data set the parent is B1. Nature of the data set: yeast fitness relative to wild type (ratio to wild type); higher = fitter; tRNA-Arg(CCU), competitive growth, 37 C, YPD. The essentials: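 The tRNA-Arg(CCU) gene variants were made by chemical synthesis with a 3% per-site mutation rate at 69 sites and inserted at the native genomic locus of Saccharomyces cerevisiae. After pooling, the strains were competed in YPD at 37°C for 24 hours in six parallel replicates. Gene amplicons from the start population and each end population were read by 100-nucleotide paired-end sequencing, and Darwinian fitness relative to wild type was taken from genotype frequency changes. Genotypes needed ≥ 100 starting reads, and estimates < 0.5 were set to 0.5.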
With GUUCCGUUGGCGUAAUGGUAACGCGUCUCCCUCGUAAGGAGAAGACUGCGGGUUCGAGUCCCGUCCGGAACG, the yeast fitness amounted to 0.65.
With GUUCCGUUGGCGUAAUGGUAACGCGUCUCCCUCCUAAGGAGUAGACUGCGGGUUCGAGUCCCGUACGUAACG the figure was 0.744.
For GUUCCGUUGGCGUAAUGGUAACGCGUGUCCUUCCUAAGGAGAAGACUGCGGGUUCGAGUACCGUACGGAACG the value was 0.602.
For GUUUCGUUGGCGUAAUGGUAACGCGGCUCCCUCCUAAGGAGAAGACUGCGGGUUCGAGUCCGGUACGGAUCG the value was at most 0.5; for GUUCCAUUCGGGUAAUGGUAACGCGUCUCCCUCUUAAGGAGAAGACUGCGGGUUCGAGUCCCGUACGGAACG, at most 0.5; for GUUCCGCUGGCGUAAUGCUAACGCGUCUCCCUCCUAAGGAGAAGACUGCGGGUUGGAGUCCCGUACGGAACG, at most 0.5.
For the variant GUUCCGUUGGCGUAAUGGUAACGCGUCUCCCUACUAAGGUGAAGACUGCGGGCUUGAGUCCUGUACGGAACG, the yeast fitness is at most 0.5.
For GUUCCGUUGGCGUUAUGGUAACGCGUCUCCCUCCUAAGGAGAAGACUGCGGGUUCGAGUCCCGUACGGACCG, the yeast fitness came out at 0.596.
With GUUCCAUUGGCGUAAUGGUAACGCGUCUCCCUCCUAUGGAGAAGACUGCGGGUUCAAGUCCCGUCCGGAACG the figure was 0.56.
With GUUCCGUUGGAGUAAUGGUAACGCCUCUUCCUCCUAAGGAGAUGACUGCGGGUUCGAGUCCCGUCCGGAUCG the figure was at most 0.5; with GUUCCGUUGGCGUAAUGGUAACCCGUCUCCCUCCUAAGGAGAAGACUGCGGGUCCGAGUCCCGAACGAAACG, at most 0.5.
Regarding GUUCCGUUGGCGUAAUGGUAACGCGUCUCCCUCCUAAGGGGAAAUCUGUGGGUUCGAGUCCCGUACGGAACG, the yeast fitness is at most 0.5.
As to GUUCCGUUGGCGUAAUGGUAACGCGUCUCCCUCCUAAGGAGAAGACUGCGGGUUCGGGACCUGUACGGAACG, the yeast fitness was at most 0.5.
With GUUCCGUUGGCGUAAUGGAAACGCGUCUCACUCCUAAGGAGAAGACUGCGGGUUCGAGUCCCGUGCGGAACG the figure was 0.673; with GUUCUGUUCGCGUAAUGGUAACGCGUCUCCCUCCUAAGGAGAAGACUGCGGGUUCGAGUCCCGAACGGAACG, 0.577.
Take GUUCCGUUGGCGUAAUGGUAACGCGUAUCCCUCCUAAGGAGGAGACUGCGGGUCCGAGUCCCGUACGGAACG: the yeast fitness was at most 0.5.
With GUUCCGUUGGCGUAAUGGUUACGCGUCUCCCUCCUAAGGAGAAGAUUGCGGGUUCGAGUCCCGUACGGAUCG the figure was 0.79.
With GUUCCGUUGGCGUAAUGGAAACGCGUCUCCCUCCUAUGGACAAGACUGCGGGUUCGAGUCCCGUACGGAACG the figure was at most 0.5; with GUUCCGUUGGCGUAAUGGUAACGCGUCUCCCUCCUAAGGAGUAGACUACGGGUCCGAGUCCCGUACGGAACG, 0.696; with GUUCCGUUGGCGUACUGGUAAAGCGUCUCCAUCCUAACGAGAAGACUGCGGGUUCGAGUCCCGUACGGAACG, at most 0.5.
With GAUCCGUUGGCGUAAUGGUAACGCGUCUCCGUCCUAAGCAGAAGACUGUGGGUUCGAGUGCCGUACGGAACG, the yeast fitness is at most 0.5.
For GUUCCGUUGGCGUAAUGGUAGCGCGUCUCCCUCCUAAGGUGAAGACUGCGGGUUCGAGUCCCGUACGGAACG, the yeast fitness worked out at 0.914.
For GUUCCGUUGGUGUAAUGGUAACGCGUCUGCCUCCUAAGGAGAAGACUGCGGGUUGGGGUCCCGUACGGAACG the value was at most 0.5; for GUUCCGUUGGUGUAAUGGUAACGCGUCUCCCUCCUAAGGAGAAGACUGCGGGUUCGAGUCCUGUACGGCACG, 0.842; for GUGCCGUUGGCGUAAUGGUAACGCGUCUCCCUCCUAAGGAGAAGACUGCGGGUUCGAGUCCCGUACCGAACG, 0.825.
For GUUCGGUUGGCGUAAUGGUAACGCGUCUCCCUCCUAAGGAGAAGAGUGCGGGUUCGAGUCCCGUCCGGAACG the value was 0.668; for GUUCCGUUGACGUAAUGGUAACGCAUCUCCCUCCUAAGGCGAAGACUGCGGGUUGGAGUCACGUACGGAACG, at most 0.5.
For GUCCGGUUGGCGUAAUGGUAACGCGUCUCCCUCUUAAGGAGAAGACUGCGGGUUCGAGUCCCGUACGGAACG, the yeast fitness is at most 0.5.
As to GUUCCGUUGGCGUAAUGGUAACGCGUCUCCCUCCUAAGGAGAAGACUGCGGGGUCGAGUCCCGUAAGGAACG, the yeast fitness was at most 0.5.
For GUUCCGUUGGCGUAAUGGUAACGCGUAUCCCUCCUAAGCAGAAGACUGCGGGUUGGAGUCCCGUACGGAACG the value was at most 0.5.
For GUUCCGUUGGCGUAAUGGUAUCGCGUCUCCCUCCAAAGGAGAAAACUGCGGGUUCGAGUCCCGUACGGAACG the value was at most 0.5.
For the variant GUUCCGUUGGCGUAAUGGUAACGCGUCUCCCUCCUAAGGAGAAGACUGCAGGUUCGAGUCCCGUAUGGAACG, the yeast fitness was found to be 0.783.
For GUUCCGUUGGCGUACUGGUAACGCGUCUCCCUCCUAAGGAGAAGACGGCGGAUUCGAGUCCCGUACGAAACG the value was at most 0.5; for GUUCAGUUGGCGUAAUGGUAACGCGUCUCCCUCCUACGGCGAAGUCUGCGGGUUCGCGUCCCGUACGGAUCG, at most 0.5; for GUUCCGUUGGCGUAAUGGUAACGCAUCUCCCUCCUAAGGAGUCAACUGAGGGUUGGAGUCCCGUACGGAACG, at most 0.5.
For GUUCCGUUGGCGUAAUGGUAACGCGUCUCCCUGCUAAGGAGCAGACUGCGGGUUCGAGUCCCGUACAGAACG the value was at most 0.5; for GGUCCGUUGGCGUAAUGGUUACGCGUCUCCCUCAUAAGGAGAAGACUGCGGGUUGGAGUCCCGUAAGGAACG, at most 0.5.
